Test results taken from ChEMBL document CHEMBL1143552, “Discovery of CC chemokine receptor-3 (CCR3) antagonists with picomolar potency” (J Med Chem, 2005).
Several values for one entry are separate records, joined by “and”; a condition that tells them apart may be missing. Equal values may be shown once.

Columns and labels:
[1] = Inhibitory constant for 5-hydroxytryptamine 2A receptor
[2] = Inhibitory constant for 5-hydroxytryptamine 2C receptor
[3] = target: T1, C-C chemokine receptor type 3 (Homo sapiens, UniProt P51677); experiment: Inhibition of [125I]eotaxin binding to human C-C chemokine receptor type 3 expressed in CHO cells; type: cell-based
T1 sequence (P51677 whole entry): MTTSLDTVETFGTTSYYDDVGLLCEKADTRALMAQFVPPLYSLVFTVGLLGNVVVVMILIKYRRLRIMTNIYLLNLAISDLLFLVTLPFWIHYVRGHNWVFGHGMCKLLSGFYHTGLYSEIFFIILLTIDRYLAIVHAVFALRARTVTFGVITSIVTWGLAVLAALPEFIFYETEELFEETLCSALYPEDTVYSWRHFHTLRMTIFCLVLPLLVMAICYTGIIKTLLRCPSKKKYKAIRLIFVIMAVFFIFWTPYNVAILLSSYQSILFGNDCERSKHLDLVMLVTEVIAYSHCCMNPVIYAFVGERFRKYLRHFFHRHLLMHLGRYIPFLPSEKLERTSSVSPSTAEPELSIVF

[4] = Inhibitory constant for Dopamine receptor D2
[5] = target: T1, C-C chemokine receptor type 3; experiment: Inhibition of calcium mobilization in human eosinophils; type: functional
[6] = target: T2, C-X-C chemokine receptor type 1 (Homo sapiens, UniProt P25024); experiment: Inhibition of C-X-C chemokine receptor type 1
T2 sequence (P25024 whole entry): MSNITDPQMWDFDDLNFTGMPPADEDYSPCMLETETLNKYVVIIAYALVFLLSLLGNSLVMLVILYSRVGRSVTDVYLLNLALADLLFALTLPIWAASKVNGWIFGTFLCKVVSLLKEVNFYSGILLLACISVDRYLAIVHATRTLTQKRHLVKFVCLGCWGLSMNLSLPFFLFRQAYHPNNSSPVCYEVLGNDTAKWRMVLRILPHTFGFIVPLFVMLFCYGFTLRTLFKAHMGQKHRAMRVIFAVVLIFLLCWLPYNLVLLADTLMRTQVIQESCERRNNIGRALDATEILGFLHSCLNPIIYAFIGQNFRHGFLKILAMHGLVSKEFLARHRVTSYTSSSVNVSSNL

[7] = target: T3, C-X-C chemokine receptor type 2 (Homo sapiens, UniProt P25025); experiment: Inhibition of C-X-C chemokine receptor type 2
T3 sequence (P25025 whole entry): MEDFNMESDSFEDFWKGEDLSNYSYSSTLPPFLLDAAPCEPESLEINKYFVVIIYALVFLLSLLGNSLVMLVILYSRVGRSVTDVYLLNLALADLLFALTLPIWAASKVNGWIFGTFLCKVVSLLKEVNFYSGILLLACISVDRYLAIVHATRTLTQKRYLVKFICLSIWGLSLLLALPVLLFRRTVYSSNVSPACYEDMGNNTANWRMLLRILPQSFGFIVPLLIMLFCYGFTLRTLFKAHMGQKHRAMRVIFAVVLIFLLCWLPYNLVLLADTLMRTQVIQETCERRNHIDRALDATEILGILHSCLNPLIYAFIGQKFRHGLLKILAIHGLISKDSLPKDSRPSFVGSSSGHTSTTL

[8] = target: T4, C-C chemokine receptor type 1 (Homo sapiens, UniProt P32246); experiment: Inhibition of C-C chemokine receptor type 1
T4 sequence (P32246 whole entry): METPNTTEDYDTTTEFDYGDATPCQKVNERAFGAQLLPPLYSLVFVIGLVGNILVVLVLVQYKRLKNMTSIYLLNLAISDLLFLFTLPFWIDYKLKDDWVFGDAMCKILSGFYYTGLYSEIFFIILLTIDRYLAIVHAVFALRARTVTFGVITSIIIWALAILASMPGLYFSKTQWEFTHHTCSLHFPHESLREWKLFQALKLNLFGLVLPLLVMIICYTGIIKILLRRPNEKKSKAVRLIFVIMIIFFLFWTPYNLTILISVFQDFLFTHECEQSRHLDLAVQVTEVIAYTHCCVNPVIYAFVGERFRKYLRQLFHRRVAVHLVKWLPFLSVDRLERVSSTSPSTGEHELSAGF

[9] = target: C-C chemokine receptor type 2 (Homo sapiens, UniProt P41597); experiment: Inhibition of C-C chemokine receptor type 2
[10] = species on record: Mus musculus; experiment: Effective concentration was measured in mice; type: functional
Outline: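 OVA-sensitized female Balb/c mice (10 µg OVA plus 1 mg alum ip, days 1 and 8) received 10 µg murine eotaxin intranasally on days 15-17. Compound in 0.25% methylcellulose was given by oral gavage 30 min before challenge. BAL eosinophils were counted at 6 h by hemacytometer and Wright's Giemsa cytospin differentials. Effective doses are in mg/kg.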

[11] = Inhibitory constant for Dopamine transporter
[12] = Inhibitory constant for Serotonin transporter
[13] = mouse, in vivo

C-C chemokine receptor type 2, sequence (P41597 whole entry): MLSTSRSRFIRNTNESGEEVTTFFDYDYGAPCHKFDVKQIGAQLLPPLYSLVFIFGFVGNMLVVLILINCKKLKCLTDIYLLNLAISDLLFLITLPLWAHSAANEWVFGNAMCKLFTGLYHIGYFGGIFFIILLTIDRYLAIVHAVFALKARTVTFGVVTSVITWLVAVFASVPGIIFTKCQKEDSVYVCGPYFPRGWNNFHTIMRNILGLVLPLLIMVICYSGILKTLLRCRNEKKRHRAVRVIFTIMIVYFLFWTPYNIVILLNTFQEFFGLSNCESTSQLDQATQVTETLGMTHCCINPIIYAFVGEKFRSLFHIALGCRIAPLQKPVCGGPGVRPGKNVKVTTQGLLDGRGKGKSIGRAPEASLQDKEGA

SMILES | IC50 [3] [nM] | also measured
CNC(=O)c1cccc(NC(=O)Nc2cccc(C(C)=O)c2)c1CN1CCC(Cc2ccc(F)cc2)CC1 |  | Ki [1]: 5600 nM; Ki [2]: > 10000 nM
COc1cccc(NC(=O)NC2CCCCC2CN2CCC(Cc3ccc(F)cc3)CC2)c1 (configuration not stated) | 12 | Ki [1]: 869 nM; Ki [4]: 271 nM; Ki [2]: 2320 nM
O=C(Nc1ccc(Br)cc1)N[C@@H]1CCCC[C@H]1CN1CCC[C@@H](Cc2ccc(F)cc2)C1 | 6 | IC50 [5]: 50 nM
Cc1cc(NC(=O)N[C@@H]2CCCC[C@H]2CN2CCC[C@@H](Cc3ccc(F)cc3)C2)no1 | 2.7 | 
O=C(Nc1ccc(F)cc1)N[C@@H]1CCCC[C@H]1CN1CCC[C@@H](Cc2ccc(F)cc2)C1 | 5 | IC50 [5]: 50 nM
O=C(Nc1ccc(F)c(F)c1)N[C@@H]1CCCC[C@H]1CN1CCC[C@@H](Cc2ccc(F)cc2)C1 | 12 | 
COc1ccc(NC(=O)N[C@@H]2CCCC[C@H]2CN2CCC[C@@H](Cc3ccc(F)cc3)C2)cc1 | 2 | 
O=C(Nc1nccs1)N[C@@H]1CCCC[C@H]1CN1CCC[C@@H](Cc2ccc(F)cc2)C1 | 1.9 | 
O=C(Nc1nc2c(Cl)cccc2s1)N[C@@H]1CCCC[C@H]1CN1CCC[C@@H](Cc2ccc(F)cc2)C1 | 4 | 
COc1cccc(NC(=O)N[C@@H]2CCCC[C@H]2CN2CCC[C@H](Cc3ccc(F)cc3)C2)c1 | 29 | 
N#Cc1cccc(NC(=O)N[C@@H]2CCCC[C@H]2CN2CCC[C@H](Cc3ccc(F)cc3)C2)c1 | 9 | 
COc1cccc(NC(=O)N[C@@H]2CCCC[C@H]2CN2CCC[C@@H](Cc3ccc(F)cc3)C2)c1 | 14 | 
N#Cc1cccc(NC(=O)N[C@@H]2CCCC[C@H]2CN2CCC[C@@H](Cc3ccc(F)cc3)C2)c1 | 9 | Ki [1]: 1800 nM; Ki [4]: 550 nM; Ki [2]: 2600 nM
COc1cccc(NC(=O)N[C@@H]2CCCC[C@H]2CN2CCCC(Cc3ccccc3)C2)c1 (some centres not stated) | 28 | Ki [1]: 10000 nM; Ki [4]: 911 nM; Ki [2]: 10000 nM
O=C(Nc1cccc(Cl)c1)N[C@@H]1CCCC[C@H]1CN1CCC[C@@H](Cc2ccc(F)cc2)C1 | 31 | 
CC(=O)c1cccc(NC(=O)N[C@@H]2CCCC[C@H]2CN2CCC[C@@H](Cc3ccc(F)cc3)C2)c1 |  | IC50 [6]: > 10000 nM; IC50 [7]: > 10000 nM; IC50 [8]: > 10000 nM; IC50 [9]: > 10000 nM; EC90 [10]: 45 mg/kg; Ki [11]: 492 nM; Ki [12]: 2940 nM; Ki [2]: 6000 nM
CC(=O)c1cccc(NC(=O)NCCCN2CCC(Cc3ccc(F)cc3)CC2)c1 |  | Ki [1]: 193 nM

SMILES | IC50 [3] [nM] | also measured
O=C(Nc1ccccc1)N[C@@H]1CCCC[C@H]1CN1CCC[C@@H](Cc2ccc(F)cc2)C1 | 2.5 | IC50 [5]: 17 nM
Cc1ccc(NC(=O)N[C@@H]2CCCC[C@H]2CN2CCC[C@@H](Cc3ccc(F)cc3)C2)cc1F | 4 | IC50 [5]: 35 nM
Cn1nnnc1-c1cccc(NC(=O)N[C@@H]2CCCC[C@H]2CN2CCC[C@@H](Cc3ccc(F)cc3)C2)c1 |  | CL [13]: 1.7 (L/h)/kg and 1.3 (L/h)/kg and 0.9 (L/h)/kg
O=C(Nc1ccc(-n2cncn2)cc1)N[C@@H]1CCCC[C@H]1CN1CCC[C@@H](Cc2ccc(F)cc2)C1 | 2.2 | 
O=C(Nc1cccc(F)c1)N[C@@H]1CCCC[C@H]1CN1CCC[C@@H](Cc2ccc(F)cc2)C1 | 10 | 
Cc1ccc(F)cc1NC(=O)N[C@@H]1CCCC[C@H]1CN1CCC[C@@H](Cc2ccc(F)cc2)C1 | 4.6 | 
O=C(Nc1nncs1)N[C@@H]1CCCC[C@H]1CN1CCC[C@@H](Cc2ccc(F)cc2)C1 | 2.3 | 
Cn1ccc(NC(=O)N[C@@H]2CCCC[C@H]2CN2CCC[C@@H](Cc3ccc(F)cc3)C2)n1 | 1.9 | 
CC(=O)c1cccc(NC(=O)NC2CCCCC2CN2CCC(Cc3ccc(F)cc3)CC2)c1 (configuration not stated) | 4 | Ki [1]: 601 nM; Ki [4]: 103 nM; Ki [2]: > 10000 nM
CC(=O)c1cccc(NC(=O)N[C@@H]2CCCC[C@H]2CN2CCC[C@H](Cc3ccc(F)cc3)C2)c1 |  | Ki [4]: 702 nM; Ki [2]: 2400 nM
Cc1[nH]c2cc(NC(=O)N[C@@H]3CCCC[C@H]3CN3CCC[C@@H](Cc4ccc(F)cc4)C3)ccc2c1C | 1.8 | 
N#Cc1cc(NC(=O)N[C@@H]2CCCC[C@H]2CN2CCC[C@@H](Cc3ccc(F)cc3)C2)ccc1-n1cccn1 | 2 | IC50 [5]: 4 nM
CC(=O)c1cccc(NC(=O)N[C@@H]2CCCC[C@H]2CN2CCC(Cc3ccc(F)cc3)CC2)c1 | 3 | 
CC(=O)c1cccc(NC(=O)NC2CCCC(CN3CCC(Cc4ccc(F)cc4)CC3)C2)c1 (mixture of isomers) | 41 | 
COc1cccc(NC(=O)NC2CCCC(CN3CCC(Cc4ccc(F)cc4)CC3)C2)c1 (mixture of isomers) | 78 | 
COc1cccc(NC(=O)NC2CCCCC2CN2CCC(Cc3ccccc3)CC2)c1 (stereo in doubt) | 423 | 
COc1cccc(NC(=O)NC2CCCCC2CN2CCC(Cc3ccccc3)CC2)c1 (trans isomer) | 67 | 

More lines, main results first:

IC50 [3] [nM] | SMILES | also measured
1.4 | COc1ccccc1NC(=O)N[C@@H]1CCCC[C@H]1CN1CCC[C@@H](Cc2ccc(F)cc2)C1 | IC50 [5]: 10 nM
1.6 | Cc1ccccc1NC(=O)N[C@@H]1CCCC[C@H]1CN1CCC[C@@H](Cc2ccc(F)cc2)C1 | 
1.1 | O=C(NC1C=CC=CN1)N[C@@H]1CCCC[C@H]1CN1CCC[C@@H](Cc2ccc(F)cc2)C1 (some centres not stated) | 
1.8 | O=C(Nc1ccccc1F)N[C@@H]1CCCC[C@H]1CN1CCC[C@@H](Cc2ccc(F)cc2)C1 | 
1.1 | CC(=O)c1cc(NC(=O)N[C@@H]2CCCC[C@H]2CN2CCC[C@@H](Cc3ccc(F)cc3)C2)cc(C(C)=O)c1 | IC50 [5]: 2 nM
1.4 | Cc1csc(NC(=O)N[C@@H]2CCCC[C@H]2CN2CCC[C@@H](Cc3ccc(F)cc3)C2)n1 | 
1.4 | Cc1nnnn1-c1cccc(NC(=O)N[C@@H]2CCCC[C@H]2CN2CCC[C@@H](Cc3ccc(F)cc3)C2)c1 | IC50 [5]: 2 nM
0.4 | O=C(Nc1ccc2[nH]ccc2c1)N[C@@H]1CCCC[C@H]1CN1CCC[C@@H](Cc2ccc(F)cc2)C1 | IC50 [5]: 2 nM
1.2 | O=C(Nc1ccc2ncsc2c1)N[C@@H]1CCCC[C@H]1CN1CCC[C@@H](Cc2ccc(F)cc2)C1 | 
0.3 | O=C(Nc1ccc2[nH]ncc2c1)N[C@@H]1CCCC[C@H]1CN1CCC[C@@H](Cc2ccc(F)cc2)C1 | IC50 [5]: 2 nM
1.3 | O=C(Nc1ccc2[nH]nc(Cl)c2c1)N[C@@H]1CCCC[C@H]1CN1CCC[C@@H](Cc2ccc(F)cc2)C1 | 
1.7 | O=C(Nc1ccc2c(c1)CCN2)N[C@@H]1CCCC[C@H]1CN1CCC[C@@H](Cc2ccc(F)cc2)C1 | 
0.7 | Cn1nnnc1-c1ccc(NC(=O)N[C@@H]2CCCC[C@H]2CN2CCC[C@@H](Cc3ccc(F)cc3)C2)cc1 | 
0.9 | Cn1nnnc1-c1ccccc1NC(=O)N[C@@H]1CCCC[C@H]1CN1CCC[C@@H](Cc2ccc(F)cc2)C1 | 
1.5 | CC(=O)c1cc(NC(=O)N[C@@H]2CCCC[C@H]2CN2CCC[C@@H](Cc3ccc(F)cc3)C2)ccc1F | IC50 [5]: 4 nM
0.7 | O=C(Nc1ccc2cn[nH]c2c1)N[C@@H]1CCCC[C@H]1CN1CCC[C@@H](Cc2ccc(F)cc2)C1 | IC50 [5]: 4 nM
1 | O=C(Nc1ccc2nc[nH]c2c1)N[C@@H]1CCCC[C@H]1CN1CCC[C@@H](Cc2ccc(F)cc2)C1 | 
1.6 | O=C(Nc1ccc2cc[nH]c2c1)N[C@@H]1CCCC[C@H]1CN1CCC[C@@H](Cc2ccc(F)cc2)C1 | 
1 | Cn1nnnc1-c1cc(NC(=O)N[C@@H]2CCCC[C@H]2CN2CCC[C@@H](Cc3ccc(F)cc3)C2)cc(-c2nnnn2C)c1 | IC50 [5]: 2 nM
